Screening results (PubChem BioAssay)
An excerpt weighted towards active compounds, which were near 3.1% of everything screened.
PP5 primary = inhibitors of human protein phosphatase 5 (PP5); P53041; purified PP5c, OMFP substrate fluorescence; inhibition, % at 6.7 µM; 320,000 compounds, 0.18% hits;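 active = inhibition above the campaign's mean inhibition across all tested compounds plus 3 SD, cut at about 9.5% in these data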;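 also: 0% = DMSO only and 100% = 100 µM cantharidin control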
Target sequence (P53041 whole entry, looked up): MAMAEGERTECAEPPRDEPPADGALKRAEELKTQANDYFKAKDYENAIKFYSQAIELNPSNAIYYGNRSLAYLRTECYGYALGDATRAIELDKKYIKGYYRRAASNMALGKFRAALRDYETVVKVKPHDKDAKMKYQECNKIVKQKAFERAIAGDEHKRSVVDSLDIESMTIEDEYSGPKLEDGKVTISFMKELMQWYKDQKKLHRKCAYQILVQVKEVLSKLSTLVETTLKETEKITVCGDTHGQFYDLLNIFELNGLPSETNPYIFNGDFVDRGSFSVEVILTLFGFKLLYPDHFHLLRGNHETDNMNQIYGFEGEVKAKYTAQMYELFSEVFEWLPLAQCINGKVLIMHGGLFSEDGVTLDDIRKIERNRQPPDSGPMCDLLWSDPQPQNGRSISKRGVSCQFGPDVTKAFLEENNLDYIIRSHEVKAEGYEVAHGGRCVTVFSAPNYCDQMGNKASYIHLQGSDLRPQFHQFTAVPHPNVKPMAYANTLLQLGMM
HCV core dimer = blocks dimerization of HCV core protein; TR-FRET GST/Flag-core106 dimerization, 1536-well; inhibition, % at 5 µM; 300,000 compounds, 0.33% hits;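 active = inhibition above the mean of all tested compounds plus 3 SD, set per screening campaign, cut at about 45% in these data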
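System – GST-tagged and Flag-tagged HCV core protein residues 1-106 · Repeats – one well for each compound · Technique – TR-FRET 671 and 617 nm emission · Doses – one concentration, 5 µM, in 0.5% DMSO · Times – 4 h, 22.5 °C incubation · Also added – Eu donor and XL665 acceptor anti-tag antibodies · Measure – percent inhibition of core106 dimerization signal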
PP1 counter = blocks human PP1-alpha phosphatase, a PP5 counter-screen; purified PP1alpha, OMFP fluorescence; inhibition, % at 6.7 µM; 320,000 compounds, 0.9% hits; AID 2235;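 active = inhibition above the mean inhibition of all tested compounds plus 3 SD, computed separately for each screening campaign, cut at about 15% in these data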
Fh CTSL1 inh = counter-screen for PFM18AAP inhibitors: inhibitors of F. hepatica cathepsin L1; recombinant F. hepatica cathepsin L1, Z-Leu-Arg-MCA fluorescence; inhibition, % at 5.96 µM; 300,000 compounds, 0.49% hits; AID 1906;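 active = inhibition above the mean of all tested compounds plus 3 SD, set per screening campaign, cut at about 17% in these data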;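 also: 0% = plate median of test compound wells and 100% = 1 µM Z-Phe-Ala-diazomethylketone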
NadD inh = inhibitors of Staphylococcus aureus NadD | 360,000 compounds, 0.78% hits | AID 602399 | inhibition, % at 20 µM | purified NadD enzyme, colorimetric absorbance read-out; in the data active = inhibition above about 26%
Myeloid diff 2 = myeloid differentiation induction; ER-HoxA9 myeloid progenitors, lysozyme-GFP differentiation, flow cytometry; calls only at 10 µM; 360,000 compounds, 1% hits;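 active = normalized GFP-positive differentiation at or above the plate's own cutoff, the solvent-only control mean plus 3 SD; inconclusive = no clear call, values can overlap the other calls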;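 also: cells exposed to compound for four days before flow analysis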
PP1 inh confirm = human PP1 phosphatase inhibition, confirmation; shares compounds with PP1 counter; purified PP1alpha, OMFP substrate fluorescence; inhibition, % at 6.7 µM; 1,900 compounds, 52% hits; AID 2358;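 active = mean PP1 inhibition above a set limit taken from the earlier primary screen, cut at about 15% in these data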
PP5 inh counter = counter-screen for PP1 inhibitors: human PP5 phosphatase inhibition; purified PP5c, OMFP fluorescence; 1,900 compounds, 4% hits; inhibition, % at 6.7 µM; shares compounds with PP1 counter;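 active = mean PP5 inhibition over triplicate wells above about 9.5% taken from the earlier PP1 screen, limit read from the data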
Starred values were filed as active, the others as inactive; i = inactive; ? = inconclusive; . = not tested or not shown.

SMILES | PP5 primary | HCV core dimer | PP1 counter | Fh CTSL1 inh | NadD inh | Myeloid diff 2 | PP1 inh confirm | PP5 inh counter
CC[C@]12c3[nH]c4cc(CCC(=O)N(C)C)ccc4c3CCN1C(=O)[C@@H](CC(=O)NCc1ccco1)C[C@@H]2C(=O)N1CCN(C(=O)C2CC2)CC1 | . | . | . | . | 5 | i | . | .
CCOc1ccccc1NC(=O)C1C2CCC(O2)C1C(=O)O (stereo not given) | 77* | 3 | 77* | 1 | -2 | i | 16* | 31*
CCc1nc2ccc(C(=O)NCCc3ccccc3OC)cc2nc1CC | -1 | 5 | -4 | 2 | 10 | i | . | .
Cc1cccc2c1N(CCOc1ccccc1Cl)C(=O)C2=O | 6 | 3 | 18* | 0 | 1 | . | 6 | -2
CCOC(=O)C(C(=O)OCC)C(C)(C)/C(C)=N\Nc1ccc([N+](=O)[O-])cc1[N+](=O)[O-] | 4 | 12 | 0 | 6 | -4 | i | . | .
CCn1c(SCC(=O)NC2CCCCC2)nnc1-c1cccs1 | -1 | 2 | 0 | 1 | -4 | i | . | .
CCCCNS(=O)(=O)c1cccc(NC(=O)[C@@H]2O[C@H](CO)[C@@H](O)[C@H]2O)c1 | . | . | . | . | 5 | i | . | .
COc1cc(N2N=C(c3ccccc3)CC2c2ccccc2)c(C=O)cc1C=O (stereo not given) | 0 | 3 | 3 | -1 | -4 | i | . | .
Cc1cccc2c1N(CCOc1ccc(C(C)(C)C)cc1)C(=O)C2=O | 5 | 12 | 23* | 0 | -1 | ? | 13 | -2
CCOC(=O)c1csc(N/N=C2\CCc3ccccc32)n1 | 3 | -3 | 19* | 2 | -4 | i | 17* | -1
CCOC(=O)c1cc(NC(=O)C2C3CCC(O3)C2C(=O)O)cc(C(=O)OCC)c1 (stereo not given) | 65* | -1 | 57* | -1 | -4 | i | 13 | 19*
O=[N+]([O-])c1cc(CN2CCN(c3ccccc3)CC2)c(O)c2ncccc12 | 3 | -8 | 19* | 1 | 71* | ? | 29* | 1
CCOC(=O)c1c(NC(=O)C2C3CCC(O3)C2C(=O)O)sc(C)c1-c1ccc(C)cc1 (stereo not given) | 33* | 25 | 20* | 2 | 9 | i | 13 | 13*
N=c1c2c(-c3ccccc3)c(-c3ccccc3)n(Cc3ccco3)c2ncn1Cc1ccccc1 | 1 | 1 | 28* | 3 | 2 | i | 1 | -1
O=C(CSc1nc2ccc(Nc3nc(N4CCCC4)nc(N4CCCC4)n3)cc2s1)NCc1ccco1 | 0 | 17 | 19* | 0 | 26 | i | 5 | 2
Cc1ccc(C)c(Cn2nnc3c(=O)[nH]c(C(=O)NCc4ccco4)nc32)c1 | 1 | 6 | 19* | -1 | 14 | i | 4 | -5
O=C1/C(=C\c2cccnc2)Sc2ccccc21 | 3 | -13 | 19* | 5 | 4 | i | 16* | -3
Cn1c(=O)c(C(=O)NNC(=O)c2ccccc2Br)c(O)c2ccccc21 | 1 | -2 | 20* | -3 | -5 | i | 15 | -3
C[C@H](CO)NC(=O)c1nc[nH]c1C(=O)N[C@H](C)c1ccccc1 | . | . | . | . | -4 | i | . | .
COc1ccc(C2c3cc4c(cc3OC(N3CCOCC3)C2C)OCO4)c(OC)c1 (stereo not given) | . | . | . | . | 2 | i | . | .
O=C(CN1C(=O)/C(=C2\SC(=S)N(CCS(=O)(=O)O)C2=O)c2ccccc21)Nc1cccc(Br)c1 | 2 | -13 | 37* | -2 | 51* | i | 39* | -2
C[C@H]1CN([C@@H](C)CO)S(=O)(=O)c2ccc(Br)cc2O[C@@H]1CN(C)C(=O)CCN1CCCCC1 | . | . | . | . | -6 | i | . | .
O=C1C(Cc2ccccc2)Nc2ncnc(N3CCc4ccccc4C3)c2N1Cc1ccc(Cl)cc1 (stereo not given) | 4 | 25 | 24* | -1 | 63* | i | 20* | 6
Cc1cc(C)c(S(=O)(=O)NCc2csc(C)n2)c(C)c1 | . | . | . | . | -6 | i | . | .
O=C(Cn1ncc2c([nH]c3ccccc32)c1=O)NCCc1ccc(Cl)cc1 | 3 | 15 | 18* | -3 | 9 | i | 21* | 1
SMILES | PP5 primary | HCV core dimer | PP1 counter | Fh CTSL1 inh | NadD inh | Myeloid diff 2 | PP1 inh confirm | PP5 inh counter
Cc1ccc(S(=O)(=O)N2CCCCC2C(=O)O)cc1 (stereo not given) | -1 | -3 | -1 | -2 | 9 | i | . | .
COc1cc(/C=N/NC(=O)c2cc(-c3ccco3)nc3ccccc23)cc(OC)c1O | 0 | 41 | 12 | 3 | 23 | i | . | .
O=C(NCc1ccco1)c1nc2c(nnn2Cc2ccccc2Cl)c(=O)[nH]1 | 2 | 4 | 9 | -1 | 8 | i | . | .
COc1ccc2nc3sc(C(=O)N4CCN(C)CC4)cc3cc2c1 | 0 | 2 | -3 | 10 | -2 | i | . | .
O=C(O)C(=Cc1ccccc1[N+](=O)[O-])c1ccc2c(c1)OCO2 | . | . | . | . | -3 | i | . | .
Cc1nc2cc(-c3ccsc3-n3c(C)ccc3C)[nH]n2c(=O)c1Cl | 4 | 0 | 4 | 1 | 16 | i | . | .
C#Cc1ccc([C@H]2C=C(C(=O)N3CCN(Cc4ccccc4)CC3)O[C@@H](OCc3ccc(CO)cc3)C2)cc1 | 2 | 37 | 19* | -1 | 15 | i | 20* | 3
CCn1cc(C(=O)N2CCN(c3ccc(OC)cc3)CC2)c(=O)c2cc(S(=O)(=O)N3CCOCC3)ccc21 | -2 | -6 | -3 | 0 | 4 | i | . | .
Nc1nc(N)c2cc(Sc3ccc4ccccc4c3)ccc2n1 | 0 | 14 | 23* | 4 | 10 | ? | 11 | 0
Cc1ccc(O)c(N=Cc2sc3ccccc3c2Cl)c1 | -1 | 2 | 3 | 1 | -5 | i | . | .
COc1cccc(/C=C/c2ccc3cccc(O)c3n2)c1OC | 0 | -2 | 20* | -1 | 1 | i | 17* | -4
FC(F)(F)c1cccc(NC(=S)NC2CCCC2)c1 | 6 | -5 | -2 | -4 | -3 | i | . | .
CC1CCCN(S(=O)(=O)c2ccc(C(=O)Nc3nnc(-c4ccccn4)o3)cc2)C1 (stereo not given) | 1 | -6 | 18* | -2 | 12 | i | 15* | -1
COc1cccc(C(O)c2ncc(-c3ccc(C(F)(F)F)cc3)[nH]2)c1 (stereo not given) | . | . | . | . | 4 | i | . | .
COc1ccccc1NC(=O)CSc1nnc2ccc(-c3ccccn3)nn12 | -1 | -2 | 0 | 8 | -4 | i | . | .
CC1CCCN(S(=O)(=O)c2ccc(C(=O)Nc3nnc(C4CC4)o3)cc2)C1 (stereo not given) | 6 | -12 | 26* | 0 | 7 | i | 16* | -2
